{"source": "ChEMBL document CHEMBL2203081", "about": "(Bioorg Med Chem Lett, 2012)", "key": {"[1]": {"target": "Tyrosine-protein kinase Tec (Homo sapiens) (UniProt P42680)", "assay": "Inhibition of TEC assessed as residual activity at 10 uM relative to control"}, "[2]": {"target": "Leukocyte tyrosine kinase receptor (Homo sapiens) (UniProt P29376)", "assay": "Inhibition of LTK assessed as residual activity at 10 uM relative to control"}, "[3]": {"target": "Insulin-like growth factor 1 receptor (Homo sapiens) (UniProt P08069)", "sequence (P08069 31-736 limits assumed)": "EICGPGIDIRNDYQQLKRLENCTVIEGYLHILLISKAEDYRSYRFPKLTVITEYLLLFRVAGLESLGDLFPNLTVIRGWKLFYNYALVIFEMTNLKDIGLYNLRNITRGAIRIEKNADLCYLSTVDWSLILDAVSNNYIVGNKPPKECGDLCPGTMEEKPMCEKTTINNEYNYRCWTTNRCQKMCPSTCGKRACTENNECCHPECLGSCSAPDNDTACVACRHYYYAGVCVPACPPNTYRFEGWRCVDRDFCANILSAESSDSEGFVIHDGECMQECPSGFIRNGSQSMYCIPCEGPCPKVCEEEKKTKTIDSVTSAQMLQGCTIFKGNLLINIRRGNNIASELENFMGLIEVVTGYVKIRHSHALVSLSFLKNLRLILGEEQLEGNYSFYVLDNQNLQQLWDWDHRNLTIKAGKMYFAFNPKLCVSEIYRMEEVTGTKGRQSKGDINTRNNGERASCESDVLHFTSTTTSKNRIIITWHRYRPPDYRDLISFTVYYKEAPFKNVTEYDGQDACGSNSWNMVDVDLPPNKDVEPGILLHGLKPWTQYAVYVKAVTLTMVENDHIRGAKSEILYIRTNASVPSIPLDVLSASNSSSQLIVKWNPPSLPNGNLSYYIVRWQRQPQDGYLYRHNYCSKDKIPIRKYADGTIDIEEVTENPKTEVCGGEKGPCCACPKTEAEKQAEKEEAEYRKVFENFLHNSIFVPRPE", "sequence (P08069 741-1367 limits assumed)": "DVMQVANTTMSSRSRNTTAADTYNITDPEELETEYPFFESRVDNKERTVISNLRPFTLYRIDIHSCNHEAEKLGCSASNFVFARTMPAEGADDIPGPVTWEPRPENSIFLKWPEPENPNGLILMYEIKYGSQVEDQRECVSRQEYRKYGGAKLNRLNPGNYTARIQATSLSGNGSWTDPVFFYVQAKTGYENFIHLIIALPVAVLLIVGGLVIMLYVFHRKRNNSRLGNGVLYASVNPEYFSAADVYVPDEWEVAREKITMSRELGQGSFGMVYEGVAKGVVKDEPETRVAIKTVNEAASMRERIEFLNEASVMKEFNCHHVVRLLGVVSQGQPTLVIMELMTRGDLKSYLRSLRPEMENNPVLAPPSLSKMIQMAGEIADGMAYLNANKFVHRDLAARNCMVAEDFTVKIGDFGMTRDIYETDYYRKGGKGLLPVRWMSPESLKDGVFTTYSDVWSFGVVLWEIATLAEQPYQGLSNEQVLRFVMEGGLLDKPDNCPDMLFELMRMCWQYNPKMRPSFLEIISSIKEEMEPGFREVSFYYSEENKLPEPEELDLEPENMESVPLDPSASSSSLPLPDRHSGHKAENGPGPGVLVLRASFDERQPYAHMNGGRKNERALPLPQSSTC", "assay": "Inhibition of IGF-1R assessed as residual activity at 10 uM", "method_in_brief": "(§1)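 Radioactivity-based enzymatic activity assay of the named kinase, run as part of a 131-kinase specificity panel at the National Centre for Protein Kinase Profiling (Dundee). Residual activity was read at the stated single inhibitor concentration.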"}, "[4]": {"target": "Serine/threonine-protein kinase TBK1 (Homo sapiens) (UniProt Q9UHD2)", "assay": "Inhibition of TBK1 assessed as residual activity at 10 uM relative to control"}, "[5]": {"target": "Leucine-rich repeat serine/threonine-protein kinase 2 (Homo sapiens) (UniProt Q5S007)", "conditions": "0.01 to 1 uM"}, "[6]": {"target": "Proto-oncogene tyrosine-protein kinase ROS (Homo sapiens) (UniProt P08922)", "sequence (P08922 whole entry)": "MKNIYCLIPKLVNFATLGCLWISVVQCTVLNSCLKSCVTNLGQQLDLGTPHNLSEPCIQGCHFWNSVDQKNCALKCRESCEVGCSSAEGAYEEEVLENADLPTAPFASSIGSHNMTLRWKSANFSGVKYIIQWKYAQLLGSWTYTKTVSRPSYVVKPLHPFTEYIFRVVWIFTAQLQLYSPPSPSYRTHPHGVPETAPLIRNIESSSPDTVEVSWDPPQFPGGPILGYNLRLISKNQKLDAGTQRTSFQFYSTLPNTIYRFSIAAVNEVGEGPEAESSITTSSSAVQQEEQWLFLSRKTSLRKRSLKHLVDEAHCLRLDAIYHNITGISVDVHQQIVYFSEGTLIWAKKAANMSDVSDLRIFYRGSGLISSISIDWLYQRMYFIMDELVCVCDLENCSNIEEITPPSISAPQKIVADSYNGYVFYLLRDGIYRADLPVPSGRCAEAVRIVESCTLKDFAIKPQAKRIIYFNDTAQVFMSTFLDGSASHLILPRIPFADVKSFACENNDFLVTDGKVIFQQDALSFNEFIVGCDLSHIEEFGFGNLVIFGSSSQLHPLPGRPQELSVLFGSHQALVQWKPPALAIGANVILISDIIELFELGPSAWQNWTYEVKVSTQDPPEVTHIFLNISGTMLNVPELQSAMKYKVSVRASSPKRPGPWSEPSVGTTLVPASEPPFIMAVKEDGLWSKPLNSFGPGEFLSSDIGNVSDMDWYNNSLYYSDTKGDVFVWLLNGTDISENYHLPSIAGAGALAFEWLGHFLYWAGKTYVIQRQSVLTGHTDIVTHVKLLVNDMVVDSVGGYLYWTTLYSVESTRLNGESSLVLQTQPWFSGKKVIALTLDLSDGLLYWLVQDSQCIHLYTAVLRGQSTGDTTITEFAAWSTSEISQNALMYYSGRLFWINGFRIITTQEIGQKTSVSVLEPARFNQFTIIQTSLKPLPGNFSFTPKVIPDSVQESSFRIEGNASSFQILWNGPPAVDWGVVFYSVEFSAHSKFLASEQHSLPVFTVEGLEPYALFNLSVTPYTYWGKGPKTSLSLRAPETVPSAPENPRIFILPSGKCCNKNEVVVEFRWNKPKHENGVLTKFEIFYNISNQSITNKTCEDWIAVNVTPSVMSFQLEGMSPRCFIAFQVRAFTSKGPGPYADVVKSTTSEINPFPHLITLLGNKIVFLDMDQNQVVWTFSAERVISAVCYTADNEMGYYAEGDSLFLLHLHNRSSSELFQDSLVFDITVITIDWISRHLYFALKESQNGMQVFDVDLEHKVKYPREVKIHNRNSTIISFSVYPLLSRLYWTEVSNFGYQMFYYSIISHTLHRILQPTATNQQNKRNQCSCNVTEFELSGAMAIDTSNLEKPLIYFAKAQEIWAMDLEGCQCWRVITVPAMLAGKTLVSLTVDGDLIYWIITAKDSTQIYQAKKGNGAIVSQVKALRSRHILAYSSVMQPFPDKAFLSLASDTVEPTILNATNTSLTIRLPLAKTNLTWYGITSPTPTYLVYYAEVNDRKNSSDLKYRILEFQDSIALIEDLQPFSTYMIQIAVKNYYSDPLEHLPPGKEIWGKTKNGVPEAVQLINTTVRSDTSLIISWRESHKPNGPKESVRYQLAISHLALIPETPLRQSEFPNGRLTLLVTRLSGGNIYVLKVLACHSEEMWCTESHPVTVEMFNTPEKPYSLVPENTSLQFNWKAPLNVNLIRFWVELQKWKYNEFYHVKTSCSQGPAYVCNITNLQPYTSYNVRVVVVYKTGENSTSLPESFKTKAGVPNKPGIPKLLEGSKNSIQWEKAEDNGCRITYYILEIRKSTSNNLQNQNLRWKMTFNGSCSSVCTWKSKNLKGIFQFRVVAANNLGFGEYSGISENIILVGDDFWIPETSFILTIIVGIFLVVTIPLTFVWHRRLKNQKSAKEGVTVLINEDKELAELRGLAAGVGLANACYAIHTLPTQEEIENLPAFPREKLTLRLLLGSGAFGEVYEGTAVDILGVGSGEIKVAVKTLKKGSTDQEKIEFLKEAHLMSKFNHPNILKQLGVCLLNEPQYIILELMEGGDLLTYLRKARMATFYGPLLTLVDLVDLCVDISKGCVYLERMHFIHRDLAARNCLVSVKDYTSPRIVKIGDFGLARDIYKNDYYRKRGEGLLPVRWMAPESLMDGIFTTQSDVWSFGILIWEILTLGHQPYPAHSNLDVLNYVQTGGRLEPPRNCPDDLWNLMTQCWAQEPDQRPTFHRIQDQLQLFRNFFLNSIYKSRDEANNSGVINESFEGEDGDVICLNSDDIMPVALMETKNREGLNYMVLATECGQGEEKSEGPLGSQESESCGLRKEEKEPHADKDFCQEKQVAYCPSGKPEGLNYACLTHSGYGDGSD", "assay": "Inhibition of ROS1 assessed as residual activity at 10 uM relative to control"}, "[7]": {"target": "Dual specificity protein kinase CLK4 (Homo sapiens) (UniProt Q9HAZ1)", "assay": "Inhibition of CLK4 assessed as residual activity at 10 uM relative to control", "method_in_brief": "(§2)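 Competition kinase-binding assay (KINOMEscan) across a non-redundant panel of 329 kinases beyond the radiometric panel; residual binding expressed relative to control.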"}, "[8]": {"system": "Receptor-type tyrosine-protein kinase FLT3 (Homo sapiens), P36888 [D835Y]", "assay": "Inhibition of FLT3 D835Y mutant assessed as residual activity at 10 uM relative to control"}, "[9]": {"system": "Epidermal growth factor receptor (Homo sapiens), P00533 [L858R,T790M]", "assay": "Inhibition of EGFR L858R,T790M mutant assessed as residual activity at 10 uM relative to control", "type": "protein assay", "method_in_brief": "as §2"}, "[10]": {"target": "Protein kinase C iota type (Homo sapiens) (UniProt P41743)", "assay": "Inhibition of PRKCI assessed as residual activity at 10 uM relative to control"}, "[11]": {"target": "Ephrin type-A receptor 5 (Homo sapiens) (UniProt P54756)", "assay": "Inhibition of EPHA5 assessed as residual activity at 10 uM relative to control", "method_in_brief": "as §2"}, "[12]": {"target": "Mitogen-activated protein kinase 10 (Homo sapiens) (UniProt P53779)", "assay": "Inhibition of JNK3 assessed as residual activity at 10 uM relative to control"}, "[13]": {"target": "Serine/threonine-protein kinase 36 (Homo sapiens) (UniProt Q9NRP7)", "assay": "Inhibition of STK36 assessed as residual activity at 10 uM relative to control"}, "[14]": {"system": "Mus musculus", "assay": "Inhibition of LRRK2 in mouse assessed as inhibition of Ser910 autophosphorylation in brain at 100 mg/kg, ip by immunoblot method", "type": "functional, organism-based", "parameters": "dose 100 mg/kg"}, "[15]": {"target": "Serine/threonine-protein kinase 17B (Homo sapiens) (UniProt O94768)", "assay": "Inhibition of DRAK2 assessed as residual activity at 10 uM relative to control", "method_in_brief": "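Radioactivity-based enzymatic assay of kinase activity, run as part of a 131-kinase profiling panel at the National Centre for Protein Kinase Profiling, Dundee.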"}, "[16]": {"target": "Dual specificity tyrosine-phosphorylation-regulated kinase 1A (Homo sapiens) (UniProt Q13627)", "assay": "Inhibition of DYRK1A assessed as residual activity at 10 uM", "method_in_brief": "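Standard radioactivity-based enzymatic kinase assays on a 131-kinase panel run by the Dundee profiling service; residual kinase activity recorded.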"}, "[17]": {"target": "Cyclin-dependent kinase 2 (Homo sapiens) (UniProt P24941)", "assay": "Inhibition of CDK2 assessed as residual activity at 10 uM relative to control"}, "[18]": {"target": "Homeodomain-interacting protein kinase 1 (Homo sapiens) (UniProt Q86Z02)", "assay": "Inhibition of HIPK1 assessed as residual activity at 10 uM", "method_in_brief": "as §1"}, "[19]": {"target": "Cyclin-dependent kinase 2/cyclin A (Homo sapiens) (UniProt P24941+P20248+P78396)", "assay": "Inhibition of CDK2-Cyclin A assessed as residual activity at 10 uM", "type": "protein-complex assay"}, "[20]": {"target": "Serine/threonine-protein kinase WNK1 (Homo sapiens) (UniProt Q9H4A3)", "assay": "Inhibition of WNK1 assessed as residual activity at 1 uM"}, "[21]": {"target": "Mitogen-activated protein kinase 1 (Homo sapiens) (UniProt P28482)", "assay": "Inhibition of ERK2 assessed as residual activity at 10 uM relative to control"}, "[22]": {"target": "Cyclin-dependent kinase 11A (Homo sapiens) (UniProt Q9UQ88)", "assay": "Inhibition of CDC2L2 assessed as residual activity at 10 uM relative to control"}, "[23]": {"target": "Insulin receptor-related protein (Homo sapiens) (UniProt P14616)", "assay": "Inhibition of IRR assessed as residual activity at 1 uM", "method_in_brief": "as §1"}, "[24]": {"system": "Tyrosine-protein kinase ABL1 (Homo sapiens), P00519 [F317I]", "assay": "Inhibition of phosphorylated ABL1 F317I mutant assessed as residual activity at 10 uM relative to control"}, "[25]": {"target": "Dual specificity protein kinase CLK3 (Homo sapiens) (UniProt P49761)", "assay": "Inhibition of CLK3 assessed as residual activity at 10 uM relative to control", "method_in_brief": "as §2"}, "[26]": {"system": "Epidermal growth factor receptor (Homo sapiens), P00533 [T790M]", "assay": "Inhibition of EGFR T790M mutant assessed as residual activity at 10 uM relative to control", "type": "protein assay", "method_in_brief": "as §2"}, "[27]": {"target": "Ephrin type-A receptor 7 (Homo sapiens) (UniProt Q15375)", "sequence (Q15375 28-998 limits assumed)": "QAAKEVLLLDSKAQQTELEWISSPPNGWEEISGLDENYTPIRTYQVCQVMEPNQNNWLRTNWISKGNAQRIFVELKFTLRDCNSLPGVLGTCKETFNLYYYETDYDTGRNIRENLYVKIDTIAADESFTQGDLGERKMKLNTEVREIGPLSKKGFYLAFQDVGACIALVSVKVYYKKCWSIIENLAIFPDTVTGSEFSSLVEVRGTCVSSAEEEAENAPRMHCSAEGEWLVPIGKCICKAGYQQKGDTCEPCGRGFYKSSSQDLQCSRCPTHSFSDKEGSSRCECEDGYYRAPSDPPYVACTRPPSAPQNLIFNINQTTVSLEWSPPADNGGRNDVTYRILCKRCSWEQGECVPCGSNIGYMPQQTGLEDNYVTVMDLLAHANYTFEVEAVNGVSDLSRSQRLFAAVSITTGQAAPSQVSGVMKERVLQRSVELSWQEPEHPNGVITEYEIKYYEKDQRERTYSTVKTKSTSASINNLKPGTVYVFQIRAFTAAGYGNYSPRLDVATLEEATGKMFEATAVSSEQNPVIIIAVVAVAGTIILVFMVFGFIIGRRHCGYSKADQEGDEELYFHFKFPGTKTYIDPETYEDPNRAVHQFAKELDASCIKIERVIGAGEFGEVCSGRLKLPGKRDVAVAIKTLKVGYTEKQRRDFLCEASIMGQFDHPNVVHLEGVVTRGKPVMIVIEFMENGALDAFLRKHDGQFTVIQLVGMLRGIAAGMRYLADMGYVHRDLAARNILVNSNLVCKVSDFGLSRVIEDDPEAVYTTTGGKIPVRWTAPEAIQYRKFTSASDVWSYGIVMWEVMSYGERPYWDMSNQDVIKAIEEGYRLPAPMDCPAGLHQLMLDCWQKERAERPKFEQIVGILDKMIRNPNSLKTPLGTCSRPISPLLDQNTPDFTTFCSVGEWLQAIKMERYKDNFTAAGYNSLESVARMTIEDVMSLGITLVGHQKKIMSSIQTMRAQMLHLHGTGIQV", "assay": "Inhibition of EPHA7 assessed as residual activity at 10 uM relative to control", "method_in_brief": "as §2"}, "[28]": {"target": "Insulin-like growth factor 1 receptor (Homo sapiens) (UniProt P08069)", "assay": "Inhibition of IGF-1R assessed as residual activity at 1 uM", "method_in_brief": "as §1"}, "[29]": {"target": "Serine/threonine-protein kinase 24 (Homo sapiens) (UniProt Q9Y6E0)", "sequence (Q9Y6E0 whole entry, looked up)": "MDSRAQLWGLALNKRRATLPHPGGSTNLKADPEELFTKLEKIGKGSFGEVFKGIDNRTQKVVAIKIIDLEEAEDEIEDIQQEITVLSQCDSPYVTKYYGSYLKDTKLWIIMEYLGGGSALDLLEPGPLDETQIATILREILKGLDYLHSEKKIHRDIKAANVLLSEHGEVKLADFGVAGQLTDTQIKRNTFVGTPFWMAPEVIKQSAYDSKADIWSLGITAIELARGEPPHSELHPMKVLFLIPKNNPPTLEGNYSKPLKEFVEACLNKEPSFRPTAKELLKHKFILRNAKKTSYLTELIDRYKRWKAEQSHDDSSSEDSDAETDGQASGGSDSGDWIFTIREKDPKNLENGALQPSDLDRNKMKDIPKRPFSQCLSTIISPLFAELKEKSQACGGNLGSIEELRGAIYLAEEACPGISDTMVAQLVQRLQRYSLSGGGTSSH", "assay": "Inhibition of MST3 assessed as residual activity at 10 uM relative to control"}, "[30]": {"system": "Mast/stem cell growth factor receptor Kit (Homo sapiens), P10721 [V559D]", "assay": "Inhibition of KIT V559D mutant assessed as residual activity at 10 uM relative to control"}, "[31]": {"target": "Macrophage-stimulating protein receptor (Homo sapiens) (UniProt Q04912)", "assay": "Inhibition of MST1R assessed as residual activity at 10 uM relative to control"}, "[32]": {"system": "Brain", "assay": "AUClast in Swiss albino mouse brain at 1 mg/kg, iv", "type": "ADME, organism-based", "parameters": "dose 1 mg/kg, route intravenous, time 0 - last", "conditions": "in vivo", "method_in_brief": "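Male Swiss Albino mice, single dose given intravenously (1 mg/kg) or orally (10 mg/kg). Drug measured in plasma and brain, with AUClast taken for each. The brain/plasma ratio is based on AUClast, and oral bioavailability is derived from the IV and PO plasma data.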"}, "[33]": {"target": "Mitogen-activated protein kinase kinase kinase kinase 3 (Homo sapiens) (UniProt Q8IVH8)", "assay": "Inhibition of MAP4K3 assessed as residual activity at 10 uM relative to control"}, "[34]": {"target": "AP2-associated protein kinase 1 (Homo sapiens) (UniProt Q2M2I8)", "assay": "Inhibition of AAK1 assessed as residual activity at 10 uM relative to control"}, "[35]": {"target": "Serine/threonine-protein kinase MRCK beta (Homo sapiens) (UniProt Q9Y5S2)", "assay": "Inhibition of MRCKB assessed as residual activity at 10 uM relative to control"}}, "note": "The source made the active and inactive calls. The calls are words filed in the database; no cut-off is given here."}
{"smiles": "O=C(Nc1cccnc1)c1cc(-c2ccnc(F)c2)ccc1OCc1ccccc1", "values": [{"measurement": "Activity", "setting": "[1]", "value": 53, "unit": "%"}, {"measurement": "Activity", "setting": "[2]", "value": 21, "unit": "%"}, {"measurement": "Activity", "setting": "[3]", "value": 117, "unit": "%"}, {"measurement": "Activity", "setting": "[4]", "value": 68, "unit": "%"}, {"measurement": "inhibition", "setting": "[5]", "value": "Active"}, {"measurement": "Activity", "setting": "[6]", "value": 73, "unit": "%"}, {"measurement": "Activity", "setting": "[7]", "value": 46, "unit": "%"}, {"measurement": "Activity", "setting": "[8]", "value": 5.8, "unit": "%"}, {"measurement": "Activity", "setting": "[9]", "value": 46, "unit": "%"}, {"measurement": "Activity", "setting": "[10]", "value": 73, "unit": "%"}, {"measurement": "Activity", "setting": "[11]", "value": 48, "unit": "%"}, {"measurement": "Activity", "setting": "[12]", "value": 52, "unit": "%"}, {"measurement": "Activity", "setting": "[13]", "value": 63, "unit": "%"}, {"measurement": "inhibition", "setting": "[14]", "value": "inactive"}, {"measurement": "Activity", "setting": "[15]", "value": 72, "unit": "%"}, {"measurement": "Activity", "setting": "[16]", "value": 104, "unit": "%"}, {"measurement": "Activity", "setting": "[17]", "value": 53, "unit": "%"}, {"measurement": "Activity", "setting": "[18]", "value": 61, "unit": "%"}, {"measurement": "Activity", "setting": "[19]", "value": 117, "unit": "%"}, {"measurement": "Activity", "setting": "[20]", "value": 104, "unit": "%"}, {"measurement": "Activity", "setting": "[21]", "value": 44, "unit": "%"}, {"measurement": "Activity", "setting": "[22]", "value": 63, "unit": "%"}, {"measurement": "Activity", "setting": "[23]", "value": 76, "unit": "%"}, {"measurement": "Activity", "setting": "[24]", "value": 38, "unit": "%"}, {"measurement": "Activity", "setting": "[25]", "value": 58, "unit": "%"}, {"measurement": "Activity", "setting": "[26]", "value": 40, "unit": "%"}, {"measurement": "Activity", "setting": "[27]", "value": 60, "unit": "%"}, {"measurement": "Activity", "setting": "[28]", "value": 123, "unit": "%"}, {"measurement": "Activity", "setting": "[29]", "value": 63, "unit": "%"}, {"measurement": "Activity", "setting": "[30]", "value": 70, "unit": "%"}, {"measurement": "Activity", "setting": "[31]", "value": 17, "unit": "%"}, {"measurement": "AUClast", "setting": "[32]", "value": 708.7, "unit": "ng·h/mL"}, {"measurement": "Activity", "setting": "[33]", "value": 60, "unit": "%"}, {"measurement": "Activity", "setting": "[34]", "value": 67, "unit": "%"}, {"measurement": "Activity", "setting": "[35]", "value": 59, "unit": "%"}]}
